Measured values from ChEMBL document CHEMBL3526116, “Toxicological evaluation of acyl glucuronides of nonsteroidal anti-inflammatory drugs using human embryonic kidney 293 cells stably expressing human UDP-glucuronosyltransferase and human hepatocytes” (Drug Metab Dispos, 2011).

Legend:
[1] = target: T1, UDP-glucuronosyltransferase 1A4 (Homo sapiens, UniProt P22310); assay: Activity of human UGT1A4 expressed in HEK293 cells assessed as enzyme-mediated diclofenac acyl-beta-D-glucuronide formation at 0.1 mM measured at 24 hrs by LC-MS/MS analysis; format: ADME, cell-based; settings: hek293, 24 h, 100 µM
T1 sequence (P22310 whole entry): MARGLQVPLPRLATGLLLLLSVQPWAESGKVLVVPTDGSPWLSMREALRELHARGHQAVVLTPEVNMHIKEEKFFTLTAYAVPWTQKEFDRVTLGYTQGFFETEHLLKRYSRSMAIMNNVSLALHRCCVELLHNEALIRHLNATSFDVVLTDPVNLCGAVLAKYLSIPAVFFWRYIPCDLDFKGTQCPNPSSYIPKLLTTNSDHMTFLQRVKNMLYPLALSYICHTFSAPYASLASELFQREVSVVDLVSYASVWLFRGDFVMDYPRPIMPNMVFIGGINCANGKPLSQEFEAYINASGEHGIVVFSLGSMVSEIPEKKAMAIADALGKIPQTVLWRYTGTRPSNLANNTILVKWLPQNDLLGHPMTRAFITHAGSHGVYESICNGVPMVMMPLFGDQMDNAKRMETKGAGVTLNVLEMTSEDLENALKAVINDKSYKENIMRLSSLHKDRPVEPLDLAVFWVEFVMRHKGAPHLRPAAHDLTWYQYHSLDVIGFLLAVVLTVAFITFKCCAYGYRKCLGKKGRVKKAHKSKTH
Method in brief: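 HEK293 stably expressing human UGT1A4, 2 x 10^5 cells/well in DMEM with 0.5% FBS, drug exposure 6–24 h, DMSO ≤0.1% final. Acyl glucuronide in cell fraction and medium measured by LC-MS/MS after methanol/acetic acid (100:1) precipitation and centrifugation. Triplicate determinations.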

[2] = system: HEK293; assay: Cytotoxicity against HEK293 cells expressing UGT assessed as decrease in cell viability at 0.1 mM measured up to 72 hrs by MTT assay; format: ADME, cell-based; settings: human, hek293, 72 h, 100 µM
Method in brief: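 Mock and UGT1A3/UGT1A4 stable HEK293 cells given drug for up to 72 h; viability measured by WST-8-based MTT assay.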

[3] = system: Hepatocyte; assay: Cellular uptake in human hepatocytes at 0.1 mM measured at 6 hrs by LC-MS/MS analysis in absence of acyl glucuronidation inhibitor (-)-borneol; format: ADME, cell-based; settings: 100 µM
Method in brief: (§1)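 Cryopreserved pooled human hepatocytes on collagen-coated wells, 2 × 10^5 cells/well in HCM medium with 0.5% FBS, preincubated 30 min with or without 1 mM (-)-borneol, then drug for 6 h; DMSO ≤0.2% final. Parent drug in cell fraction measured by LC-MS/MS after methanol/acetic acid extraction. Mean ± SD of triplicates.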

[4] = system: HEK293; assay: Cytotoxicity against HEK293 cells expressing UGT1A3 assessed as decrease in cell viability by measuring intracellular ATP content at 0.1 mM by CellTiter-Glo luminescent assay; format: ADME, cell-based; settings: human, hek293, 100 µM; TDE = time-dependent effect
Method in brief: (§2)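 UGT1A3 or UGT1A4 stable HEK293 cells, 2 x 10^4 cells/well in 0.1 mL DMEM with 0.5% FBS, drug for 6, 12 or 24 h. Viability from intracellular ATP via CellTiter-Glo luminescence, expressed as percent of control cells. Mean ± SD of triplicates.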

[5] = system: HEK293; assay: Cytotoxicity against HEK293 cells expressing UGT assessed as LDH leakage at 0.1 mM after 6 to 24 hrs by spectrophotometric analysis relative to total cell LDH level; format: ADME, cell-based; settings: human, hek293, 100 µM
Method in brief: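 Stable UGT-expressing or mock HEK293 lines in DMEM with 0.5% FBS, 2 x 10^4 cells/well, drug for 6, 12 or 24 h. LDH released into medium read at 490 nm (690 nm reference); percentage calculated against maximum release from control cells lysed with 1% Triton X-100.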

[6] = system: HEK293; assay: Cytotoxicity against HEK293 cells expressing UGT1A3 assessed as decrease in cell viability at 0.1 mM measured at 24 hrs by MTT assay; format: ADME, cell-based; settings: human, hek293, 24 h, 100 µM
[7] = system: HEK293; assay: Genotoxicity in HEK293 cells expressing UGT1A3 assessed as DNA strand breaks at 0.1 mM after 24 hrs by comet assay; format: toxicity, cell-based; settings: human, hek293, 24 h, 100 µM
Method in brief: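 HEK293 cells stably expressing UGT1A3, seeded 24 h before treatment and exposed 24 h in 0.5% FBS DMEM (vehicle 0.1% DMSO). Alkaline comet assay: low-melting agarose embedding, lysis pH 10 for 1 h at 4°C, 30 min unwinding in NaOH/EDTA, electrophoresis 300 mA for 20 min, ethidium bromide stain. Tail extent moment scored on 150-180 cells over more than 3 experiments, median (IQR).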

[8] = system: HEK293; assay: Cytotoxicity against mock transfected HEK293 cells assessed as decrease in cell viability at 0.1 mM […]; format: cell-based; settings: human, hek293, 100 µM; TDE = time-dependent effect
[9] = system: HEK293; assay: Cytotoxicity against HEK293 cells expressing UGT1A4 assessed as decrease in cell viability at 0.1 mM by MTT assay; format: ADME, cell-based; settings: human, hek293, 100 µM; TDE = time-dependent effect
[10] = system: HEK293; assay: Cytotoxicity against mock transfected HEK293 cells assessed as decrease in cell viability by measuring intracellular ATP content at 0.1 mM by CellTiter-Glo luminescent assay; format: cell-based; settings: human, hek293, 100 µM; TDE = time-dependent effect
Method in brief: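 Mock-transfected HEK293 cells seeded at 2 x 10^4 cells/well in DMEM with 0.5% FBS, drug added at once and incubated 6, 12 or 24 h. Viability read either by WST-8 (CCK-8) formazan absorbance at 450 nm or by intracellular ATP luminescence (CellTiter-Glo), as percent of control cells; mean ± SD of triplicates. Final DMSO ≤0.1%.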

[11] = system: HEK293; assay: Cytotoxicity against HEK293 cells expressing UGT1A3 assessed as decrease in cell viability at 0.1 mM by MTT assay; format: ADME, cell-based; settings: human, hek293, 100 µM; TDE = time-dependent effect
[12] = system: Hepatocyte; assay: Cellular uptake in human hepatocytes at 0.1 mM measured at 6 hrs by LC-MS/MS analysis in presence of acyl glucuronidation inhibitor (-)-borneol; format: ADME, cell-based; settings: 100 µM; method in brief: as §1
[13] = system: HEK293; assay: Cytotoxicity against HEK293 cells expressing UGT1A4 assessed as decrease in cell viability by measuring intracellular ATP content at 0.1 mM by CellTiter-Glo luminescent assay; format: ADME, cell-based; settings: human, hek293, 100 µM; TDE = time-dependent effect; method in brief: as §2
[14] = target: T2, UDP-glucuronosyltransferase 1A3 (Homo sapiens, UniProt P35503); assay: Activity of human UGT1A3 expressed in HEK293 cells assessed as enzyme-mediated diclofenac acyl-beta-D-glucuronide formation at 0.1 mM measured at 24 hrs by LC-MS/MS analysis; format: ADME, cell-based; settings: hek293, 24 h, 100 µM
T2 sequence (P35503 whole entry): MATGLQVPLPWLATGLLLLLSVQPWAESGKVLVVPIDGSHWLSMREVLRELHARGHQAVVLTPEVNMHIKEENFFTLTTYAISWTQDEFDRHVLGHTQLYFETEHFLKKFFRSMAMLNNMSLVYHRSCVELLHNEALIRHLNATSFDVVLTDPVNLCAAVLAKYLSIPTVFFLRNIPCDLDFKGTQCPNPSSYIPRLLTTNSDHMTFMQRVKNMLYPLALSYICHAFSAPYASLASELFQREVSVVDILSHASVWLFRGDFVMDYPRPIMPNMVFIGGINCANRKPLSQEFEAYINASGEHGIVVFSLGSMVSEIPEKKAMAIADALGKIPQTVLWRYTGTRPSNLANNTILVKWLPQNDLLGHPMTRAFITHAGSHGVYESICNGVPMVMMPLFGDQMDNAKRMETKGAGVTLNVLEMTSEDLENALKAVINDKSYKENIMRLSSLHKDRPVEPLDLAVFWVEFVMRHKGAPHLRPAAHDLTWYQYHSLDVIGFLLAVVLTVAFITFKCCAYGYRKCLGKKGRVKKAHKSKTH
Method in brief: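 HEK293 stably expressing human UGT1A3 (G418-selected), 2 x 10^5 cells/well in 1 mL DMEM with 0.5% FBS, exposed immediately to drug for 6, 12 or 24 h; DMSO ≤0.1% final. Cells and medium separated by centrifugation, cell fraction resuspended in PBS; aliquots mixed 1:1 with methanol/acetic acid (100:1), spun, supernatant analysed by LC-MS/MS. Triplicate determinations, mean ± SD.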

Drug metabolism [1]: metabolite_not_detected
Drug uptake [3]: Active
Drug uptake [12]: Active
Drug metabolism [14]: metabolite_detected
Structure (SMILES): O=C([O-])Cc1ccccc1Nc1c(Cl)cccc1Cl.[Na+] [DICLOFENAC SODIUM]
Activity [2]: Non-toxic
Activity [4]: tde
Activity [5]: < 5.4%
Activity [6]: Non-toxic
Activity [7]: Non-toxic
Activity [8]: tde
Activity [9]: tde
Activity [10]: tde
Activity [11]: tde
Activity [13]: tde
